This is an account of results in article PMC2947195 (Biochemical Journal, 2010).

One test addresses T1, S313A hRFC (Homo sapiens, UniProt P41440, S313A).
T1 sequence (P41440 1-591 S313A): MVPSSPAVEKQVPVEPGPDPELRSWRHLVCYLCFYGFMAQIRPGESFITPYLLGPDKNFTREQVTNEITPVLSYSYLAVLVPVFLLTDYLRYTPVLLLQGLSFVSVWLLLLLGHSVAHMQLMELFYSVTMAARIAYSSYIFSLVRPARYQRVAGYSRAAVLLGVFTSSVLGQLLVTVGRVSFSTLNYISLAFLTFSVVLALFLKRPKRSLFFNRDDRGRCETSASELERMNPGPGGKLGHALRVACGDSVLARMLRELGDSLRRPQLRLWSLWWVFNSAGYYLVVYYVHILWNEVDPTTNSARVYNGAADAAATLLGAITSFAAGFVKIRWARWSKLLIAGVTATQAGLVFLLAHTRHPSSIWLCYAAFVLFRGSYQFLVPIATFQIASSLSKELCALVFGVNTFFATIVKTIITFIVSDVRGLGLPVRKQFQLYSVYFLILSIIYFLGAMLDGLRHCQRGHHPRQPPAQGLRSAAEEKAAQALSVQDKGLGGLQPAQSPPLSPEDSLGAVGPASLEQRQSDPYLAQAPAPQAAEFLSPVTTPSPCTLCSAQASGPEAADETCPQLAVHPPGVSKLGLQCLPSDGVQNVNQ
The test can be described thus: [3H]MTX transport kinetics. Type of test: cell-based. The method in brief:
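Human hRFC-null K500E (K562 subline) cells were electroporated (155 V, 1000 μF) with wt or Ser313-mutant hRFC. Stable clones were selected in soft agar with G418 (1 mg/ml). [3H]MTX uptake was measured over 180 s in HBSS at 37 °C in a shaking water bath and expressed as pmol/mg protein (Lowry). Kt and Vmax came from Lineweaver–Burk plots, with Vmax normalized to densitometric Western blot hRFC levels. Three experiments, means±S.E.M.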

The target in a further test is T2, cl-N6/C6 hRFC (Homo sapiens, UniProt P41440, C220S/C246S/C30S/C33S/C365S/C396S/C458S).
T2 sequence (P41440 1-591 C30S/C33S/C220S): T1 sequence (P41440 1-591 S313A) with C30S, C33S, C220S, A313S
T2 sequence (P41440 227-537 C246S/C365S/C396S/C458S limits assumed): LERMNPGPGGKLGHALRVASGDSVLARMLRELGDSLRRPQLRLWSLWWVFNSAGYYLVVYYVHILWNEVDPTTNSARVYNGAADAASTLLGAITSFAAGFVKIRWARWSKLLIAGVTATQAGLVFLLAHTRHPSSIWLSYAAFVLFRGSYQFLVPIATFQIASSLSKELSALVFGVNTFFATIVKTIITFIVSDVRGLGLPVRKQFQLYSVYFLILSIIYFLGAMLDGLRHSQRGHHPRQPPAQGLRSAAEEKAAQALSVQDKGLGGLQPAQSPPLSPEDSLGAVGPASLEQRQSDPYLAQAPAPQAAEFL
The test can be described thus: [3H]MTX uptake in R5 HeLa cells co-transfected with cysteine-less half-molecules. The test is classed as cell-based. The following applies: 0.5 μM [3H]MTX.

Substitutions are numbered along the chain they refer to.

`CN(Cc1cnc2nc(N)nc(N)c2n1)c1ccc(C(=O)N[C@@H](CCC(=O)O)C(=O)O)cc1` [MTX, methotrexate]: the “Vmax (normalized)/Kt” value on S313A hRFC was determined as 0.18. In addition, the Kt at S313A hRFC (K500E stable transfectant, mean±S.E.M., n=3) amounted to 2.26 ± 0.44 µM. Besides, the “Normalized Vmax” value on S313A hRFC (Vmax normalized to relative hRFC level on Western blots) was found to be 0.41±0.03. Besides, on cl-N6/C6 hRFC, the “MTX uptake relative to residual level in R5 cells” value was ~ 3 fold and the “decrease of MTX transport compared with wt-N6/C6” value is ~ 40%.
